Assay [1] has as its system A549. Nature of the assay: Antiproliferative activity against human A549 cells assessed as reduction in cell viability after 24 hrs by MTT assay. Conditions: A549, 24 h. Type of assay: functional, cell-based. A digest of the protocol:
(§1)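 Cells seeded at 5.5 × 10⁴ cells/mL in 96-well plates and grown 24 h before exposure to graded compound concentrations. Viability read by MTT after 24 h. A549, MCF-7 and MDA-MB-468 were kept in DMEM with 10% FBS under 5% CO₂; HL60 and U937 in RPMI 1640 with 10% FBS. IC50 taken as mean of triplicate tests.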

For assay [2], the system named is U-937. Briefly: Antiproliferative activity against human U937 cells assessed as reduction in cell viability after 24 hrs by MTT assay. Conditions: U-937, 24 h. Type of assay: functional, cell-based. A digest of the protocol: as §1
Assay [3] deals with MCF7. Briefly: Antiproliferative activity against human MCF-7 cells assessed as reduction in cell viability after 24 hrs by MTT assay. The format is functional, cell-based. Conditions: MCF7, 24 h. In short, it runs like this:
as §1

Assay [4] relates to MDA-MB-468. Briefly: Antiproliferative activity against human MDA-MB-468 cells assessed as reduction in cell viability after 24 hrs by MTT assay. The format is functional, cell-based. Conditions: MDA-MB-468, 24 h. In short, it runs like this:
as §1

Assay [5] concerns HL-60. Nature of the assay: Antiproliferative activity against human HL60 cells assessed as reduction in cell viability after 24 hrs by MTT assay. Type of assay: functional, cell-based. The note with it: HL-60, 24 h. A digest of the protocol: as §1
The target of assay [6] is T1, Serine/threonine-protein kinase ULK1 (Homo sapiens) (UniProt O75385).
T1 sequence (whole entry): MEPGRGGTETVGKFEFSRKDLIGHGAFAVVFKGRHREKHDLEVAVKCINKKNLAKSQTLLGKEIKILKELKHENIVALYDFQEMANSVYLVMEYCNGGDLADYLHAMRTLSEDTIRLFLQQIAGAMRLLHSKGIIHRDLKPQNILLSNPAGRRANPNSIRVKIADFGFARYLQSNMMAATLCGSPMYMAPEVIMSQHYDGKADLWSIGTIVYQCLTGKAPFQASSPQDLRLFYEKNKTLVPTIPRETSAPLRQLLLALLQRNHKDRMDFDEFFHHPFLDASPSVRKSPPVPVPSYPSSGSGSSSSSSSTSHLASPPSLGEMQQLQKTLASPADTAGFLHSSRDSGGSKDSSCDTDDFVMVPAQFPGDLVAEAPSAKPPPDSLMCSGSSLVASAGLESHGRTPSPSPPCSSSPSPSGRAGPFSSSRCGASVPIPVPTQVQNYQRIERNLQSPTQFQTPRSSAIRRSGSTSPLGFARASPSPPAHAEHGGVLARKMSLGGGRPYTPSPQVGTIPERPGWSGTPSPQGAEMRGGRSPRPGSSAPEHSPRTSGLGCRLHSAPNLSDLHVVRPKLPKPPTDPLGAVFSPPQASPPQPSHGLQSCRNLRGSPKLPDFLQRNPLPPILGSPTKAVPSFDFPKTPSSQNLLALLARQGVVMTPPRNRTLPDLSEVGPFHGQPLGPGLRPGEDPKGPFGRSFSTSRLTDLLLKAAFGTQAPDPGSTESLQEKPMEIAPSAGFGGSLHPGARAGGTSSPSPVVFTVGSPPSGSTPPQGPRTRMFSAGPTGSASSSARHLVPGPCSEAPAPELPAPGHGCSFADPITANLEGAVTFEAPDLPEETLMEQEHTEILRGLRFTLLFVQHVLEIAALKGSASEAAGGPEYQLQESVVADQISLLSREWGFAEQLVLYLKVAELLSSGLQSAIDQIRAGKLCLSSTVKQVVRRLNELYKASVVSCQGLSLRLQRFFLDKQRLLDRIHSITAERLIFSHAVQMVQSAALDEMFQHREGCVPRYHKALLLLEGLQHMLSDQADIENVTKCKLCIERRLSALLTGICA
Nature of the assay: Inhibition of recombinant human ULK1 at 10 uM preincubated for 60 mins followed by substrate addition and measured after 30 mins by ADP-glo assay. The note with it: time 90.0 min. A digest of the protocol:
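Recombinant ULK1 activity was measured by ADP-Glo luminescence of ADP formed, in 40 mM Tris pH 7.5, 20 mM MgCl₂, 0.1 mg/ml BSA and […]. After the kinase reaction, plates were mixed 2 min and held 40 min at room temperature. Detection reagent was then added for 30 min at room temperature before luminescence was read.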

The values below come from ChEMBL document CHEMBL4706589, “Discovery of 5-bromo-4-phenoxy-N-phenylpyrimidin-2-amine derivatives as novel ULK1 inhibitors that block autophagy and induce apoptosis in non-small cell lung cancer” (Eur J Med Chem, 2020).

Molecules are shown by their SMILES. pIC50: −log10 of the molar value. Where only a bound is given, the exact number is not on record here.

In the case of `CNC(=O)c1ccccc1Oc1nc(Nc2ccccc2OC)ncc1Br`, the pIC50 in assay [1] was 4.39; in assay [2] it was 4.28; in assay [3], less than 4.30; in assay [4], less than 4.30; in assay [5], less than 4.30. Also, in assay [6], the inhibition is 19.2%.
In the case of `CNC(=O)c1ccccc1Oc1nc(Nc2cccc(C)c2)ncc1Br`, the pIC50 was 5.21 in assay [1]; 4.80 in assay [2]; 4.78 in assay [3]; 4.73 in assay [4]; 4.79 in assay [5]. The inhibition in assay [6] is 73.7%.
Consider `Cc1cccc(Nc2ncc(Br)c(Oc3cccc(F)c3)n2)c1`, for which the pIC50 in assay [1] is 4.86; in assay [2], 4.71; in assay [3], 4.57; in assay [4] it was 4.53; in assay [5] it was 4.81. The inhibition in assay [6] was determined as 49.3%.
On to `CCOc1ccccc1Oc1nc(Nc2cccc(C)c2)ncc1Br`, for which the pIC50 in assay [1] was 4.69; in assay [2], 4.41; in assay [3] it was 4.41; in assay [4], 4.50; in assay [5], 4.46. Further, the inhibition in assay [6] turned out to be 75.7%.
Turning to `CNC(=O)c1ccccc1Oc1nc(Nc2cccc(Br)c2)ncc1Br`, the pIC50 in assay [1] is 4.97; in assay [2], 4.31; in assay [3], 4.37; in assay [4], 4.50; in assay [5], 4.41. In addition, the inhibition in assay [6] came to 62.7%.
Regarding `Cc1cccc(Nc2ncc(Br)c(Oc3cccc([N+](=O)[O-])c3)n2)c1`, the pIC50 in assay [1] was 4.61; in assay [2], 4.29; in assay [3] it was less than 4.30; in assay [4], 4.44; in assay [5], 4.41. Further, the inhibition in assay [6] was 40.2%.
Consider `COc1cc(Nc2ncc(I)c(NCCCN)n2)cc(OC)c1OC`, for which the pIC50 in assay [1] is 4.40; in assay [2], 4.40; in assay [3], less than 4.30; in assay [4], less than 4.30; in assay [5] it was 4.36. In addition, the inhibition in assay [6] came out at 32.3%.
`Cc1cccc(Nc2ncc(Br)c(Oc3ccc(OCc4ccccc4)cc3)n2)c1`: the negative logarithm of the IC50 (pIC50) is 4.31 in assay [1]; less than 4.30 in assay [2]; less than 4.30 in assay [3]; less than 4.30 in assay [4]; less than 4.30 in assay [5]. In addition, the inhibition in assay [6] was 16.3%.
With `CNC(=O)c1ccccc1Oc1nc(Nc2cccc(OC)c2)ncc1Br`, the pIC50 in assay [1] is 5.21; in assay [2], 4.61; in assay [3], 4.74; in assay [4], 4.75; in assay [5] it was 4.79. Also, the inhibition in assay [6] turned out to be 50.5%.
`Cc1cccc(Nc2ncc(Br)c(Oc3cc(Cl)cc(Cl)c3)n2)c1`: the negative logarithm of the IC50 (pIC50) was 4.36 in assay [1]; less than 4.30 in assay [2]; less than 4.30 in assay [3]; less than 4.30 in assay [4]; less than 4.30 in assay [5]. The inhibition in assay [6] is 3.78%.
Turning to `CCN(CC)CCNc1nc(Nc2cc(OC)c(OC)c(OC)c2)ncc1I`, the pIC50 in assay [1] was 4.77; in assay [2], 4.66; in assay [3] it was 4.49; in assay [4], 4.49; in assay [5] it was 4.67. Besides, the inhibition in assay [6] worked out at 44.9%.
Consider `CNC(=O)c1ccccc1Oc1nc(Nc2cccc(C(C)C)c2)ncc1Br`, for which the pIC50 was 5.15 in assay [1]; 4.85 in assay [2]; 4.58 in assay [3]; 4.71 in assay [4]; 4.76 in assay [5]. In assay [6], the inhibition is 84%.
As for `CNC(=O)c1ccccc1Oc1nc(Nc2ccc(Cl)cc2F)ncc1Br`, the pIC50 is 4.42 in assay [1]; less than 4.30 in assay [2]; less than 4.30 in assay [3]; less than 4.30 in assay [4]; less than 4.30 in assay [5]. For the same compound, the inhibition in assay [6] came to 17.8%.
On to `CNC(=O)c1ccccc1Oc1nc(Nc2cc(OC)c(OC)c(OC)c2)ncc1Br`, for which the pIC50 in assay [1] was 5.17; in assay [2], 4.60; in assay [3], 4.58; in assay [4], 4.74; in assay [5], 4.72.
